Only some compounds are listed: those with a hit (about 5.8% of all), similar ones and a draw of the others.
KDM4C inh = inhibitors of human demethylase GASC-1 KDM4C | Q9H3R0 | GST-KDM4C 2-372, H3K9me3 peptide, LANCE TR-FRET | inhibition, % at 12.5 µM | actives 0.15% (n = 96,000);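 active = mean replicate inhibition above about 25%, with at least 55% of replicates also reaching it, limit read from the data, passing the limit was not always enough; inconclusive = only one of those two conditions met; inactive = neither condition met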
Target sequence (Q9H3R0 2-372 limits assumed): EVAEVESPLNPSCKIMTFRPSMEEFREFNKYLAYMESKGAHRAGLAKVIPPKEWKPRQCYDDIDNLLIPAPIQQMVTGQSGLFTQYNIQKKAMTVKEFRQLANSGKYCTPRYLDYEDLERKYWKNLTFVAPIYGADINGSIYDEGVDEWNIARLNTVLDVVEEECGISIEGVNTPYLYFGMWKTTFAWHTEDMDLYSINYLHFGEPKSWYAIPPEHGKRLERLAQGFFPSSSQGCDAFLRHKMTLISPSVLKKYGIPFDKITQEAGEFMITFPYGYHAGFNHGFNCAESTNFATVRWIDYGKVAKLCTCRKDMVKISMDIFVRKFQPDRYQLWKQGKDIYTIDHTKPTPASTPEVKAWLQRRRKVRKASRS
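Compound: one test concentration per compound; Material: GST-GASC-1 enzyme fragment 2-372; Amount: GASC-1 enzyme at 10 nM final in reaction; Also added: H3K9me3 peptide substrate, Fe(II), 2-oxoglutarate; Technique: LANCE TR-FRET; Times: 30 min demethylation and 1 h detection at room temperature.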
Pf Dd2 growth = blocks growth of Plasmodium falciparum Dd2 parasites | actives 2.3% (n = 94,000) | P. falciparum Dd2 growth, SYBR Green, 72 h; hits give low values | activity change, % at 10 µM; in the data active = activity change below about -80%; inconclusive = no clear call, values can overlap the other calls
IDH1 R132H inh = inhibitors of human IDH1 R132H; IDH1 R132H reductase, diaphorase/resazurin fluorescence, 60 min; inhibition, % at 10 µM; actives 0.18% (n = 70,000); in the data active = inhibition above about 34%; inconclusive = no clear call, values can overlap the other calls; inactive = below about 11%;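 note: 0% = DMSO and 100% = no enzyme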
T cruzi growth-1 = inhibitors of T. cruzi proliferation | inhibition, % at 8.34 µM | T. cruzi beta-gal in NIH3T3, GalScreen luminescence, 90 h | actives 5.9% (n = 77,000);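 active = mean inhibition above about 93%, with at least 55% of replicates each passing it, limit read from the data, passing the limit was not always enough; inconclusive = only one of those two conditions holds; inactive = neither condition holds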
T cruzi growth-2 = inhibitors of T. cruzi proliferation | inhibition, % at 8.35 µM | T. cruzi beta-gal in NIH3T3, GalScreen luminescence, 90 h | shares compounds with T cruzi growth-1 | actives 72% (n = 5,600);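 active = mean replicate inhibition above about 95% and at least 55% of replicates individually reaching it, limit read from the data; inconclusive = only one of the two criteria is met; inactive = neither criterion is met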
T cruzi growth-3 = Trypanosoma cruzi proliferation inhibition; shares compounds with T cruzi growth-1; T. cruzi beta-gal in NIH3T3, GalScreen luminescence, 90 h; inhibition, % at 2.09 µM; actives 21% (n = 5,600); AID 651740;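 active = mean inhibition above about 95%, with at least 55% of replicates also reaching it, limit read from the data; inconclusive = meets just one of the two conditions; inactive = meets neither condition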;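 note: plate controls were neutral control median for no effect and positive control median for full effect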
3T3 cytotox = cytotoxicity in mouse NIH/3T3 fibroblasts; shares compounds with T cruzi growth-1; NIH/3T3 viability, CellTiter-Glo ATP luminescence, 90 h; cytotoxicity (signal decrease), % at 8.35 µM; actives 14% (n = 5,600);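 active = mean signal decrease across replicates above about 35% based on untreated-well scatter, with enough replicates individually passing, limit read from the data; inconclusive = no rule stated though some were filed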;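 note: 0% = median of neutral control wells and 100% = median of positive control wells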
3T3 cytotox 2 = kills mouse NIH/3T3 fibroblasts. shares compounds with T cruzi growth-1. NIH/3T3 viability, CellTiter-Glo ATP luminescence, 90 h. inhibition, % at 24.9 µM. actives 56% (n = 5,600). AID 651744;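 active = mean loss of cell viability signal at or above a set limit, and enough replicates individually reaching it; inconclusive = meets only the mean limit or only the replicate share; inactive = meets neither condition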;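 note: 0% = median of neutral control wells and 100% = median of positive control wells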
Active calls of the source: *; ? = inconclusive; nt = no result given.

SMILES	KDM4C inh	Pf Dd2 growth	IDH1 R132H inh	T cruzi growth-1	T cruzi growth-2	T cruzi growth-3	3T3 cytotox	3T3 cytotox 2
C[C@@H]1CN([C@H](C)CO)S(=O)(=O)c2ccc(C3=CCCCC3)cc2O[C@H]1CN(C)Cc1ccccc1	-3	-53	0	119*	87	101*	78*	106*
COc1ccc(-c2cnc3c(c2)C(=O)N([C@@H](C)CO)C[C@H](C)[C@@H](CN(C)S(=O)(=O)c2ccc(OC)cc2)O3)cc1	-1	-37	-8	105*	104*	58	9	?
C[C@@H]1CN([C@@H](C)CO)C(=O)c2cc(NS(=O)(=O)c3ccc(F)cc3)ccc2O[C@@H](C)CCCCO[C@H]1CN(C)S(=O)(=O)c1ccc(F)cc1	1	-47	-3	113*	107*	56	6	-1
COc1cccc(NC(=O)CN(C)S(=O)(=O)c2ccc3ccccc3c2)c1	nt	nt	-1	nt	nt	nt	nt	nt
Cc1ccc(S(=O)(=O)N(C)C[C@H]2Oc3cc(C#CC4CCCC4)ccc3S(=O)(=O)N([C@H](C)CO)C[C@@H]2C)cc1	-3	-55	1	127*	100*	108*	11	51*
C[C@@H]1CN([C@H](C)CO)C(=O)c2cc(-c3ccccc3)cnc2O[C@H]1CN(C)C	3	4	2	?	100*	-26	5	20
COc1ccccc1NC(=O)C1=C(C)Nc2ncnn2C1c1ccncc1 (stereo not given)	nt	nt	-1	nt	nt	nt	nt	nt
Cc1cc(C)c(S(=O)(=O)N(CC(=O)Nc2ccccc2C(F)(F)F)C2CCCCC2)c(C)c1	nt	nt	0	nt	nt	nt	nt	nt
Cc1cc(Cl)c(S(=O)(=O)Nc2ccc(I)cc2)cc1OCC(N)=O	nt	nt	0	nt	nt	nt	nt	nt
O=C(CN1C(=O)c2cccc3cccc1c23)NCc1ccco1	nt	nt	0	nt	nt	nt	nt	nt
CO[C@H](CN(C)C(=O)C1CCOCC1)[C@@H](C)CN(C(=O)Nc1ccc(C(F)(F)F)cc1)[C@H](C)CO	nt	-11	0	72	nt	nt	nt	nt
COc1ccc2c3c([nH]c2c1)[C@H](CO)N(C(=O)CN(C)C)CC31CN(Cc2ccncc2)C1	1	-32	nt	nt	nt	nt	nt	nt
O=C(C1CCOCC1)N1CC[C@@H]2[C@H]1c1cc(-c3ccc(F)cc3)ccc1N[C@@H]2CO	3	4	nt	105*	?	82	-9	23
CC(C)(C)S(=O)N1Cc2cc(C(=O)NCCCN3CCOCC3)nc(-c3cccc(C#CCC4CCCC4)c3)c2[C@@H]1CCO (stereo not given in full)	-2	-74	-1	?	100*	82	42*	105*
C[C@H](CO)N1C[C@H](C)[C@H](CN(C)C(=O)Nc2ccc(F)cc2)OCCCC[C@H](C)Oc2ccc(NC(=O)Nc3ccc4c(c3)OCO4)cc2C1=O	-1	30	5	94	nt	nt	nt	nt
COc1ccc(NC(=O)Nc2ccc3c(c2)C(=O)N([C@@H](C)CO)C[C@H](C)[C@@H](CN(C)S(=O)(=O)c2ccc(F)cc2)OCCCC[C@@H](C)O3)cc1	-1	?	nt	74	nt	nt	nt	nt
OC[C@@H]1[C@@H](c2ccc(C#Cc3ccccc3F)cc2)[C@H]2CN(CC3CCOCC3)CCCCN12	0	-68	nt	88	nt	nt	nt	nt
C[C@H](CO)N1C[C@H](C)[C@H](CN(C)Cc2ccccn2)Oc2cc(Br)ccc2S1(=O)=O	3	-1	-2	-9	nt	nt	nt	nt
N#Cc1cccc(-c2ccc([C@H]3[C@H](CO)N4CCCCN(C(=O)Nc5ccc(F)cc5)C[C@@H]34)cc2)c1	-1	4	nt	102*	104*	66	21	105*
Cc1ccc(S(=O)(=O)N(C)C[C@@H]2OCCCC[C@@H](C)Oc3ccc(NC(=O)Nc4ccc(F)cc4)cc3C(=O)N([C@@H](C)CO)C[C@@H]2C)cc1	1	-85*	1	107*	111*	105*	1	47*
Cc1ccc(-c2ccc([C@H]3[C@@H](CO)N4CCCCN(S(=O)(=O)c5cccc(C)c5)C[C@@H]34)cc2)cc1	nt	-46	nt	85	nt	nt	nt	nt
Cc1cc(N(CC(=O)NC2CCCCC2)S(C)(=O)=O)ccc1Br	nt	nt	0	nt	nt	nt	nt	nt
Cc1ccc(OCCCn2cnc3ccccc3c2=O)c([N+](=O)[O-])c1	nt	nt	1	nt	nt	nt	nt	nt
C[C@@H]1CCCCO[C@@H](CN(C)C(=O)Nc2cccc3ccccc23)[C@H](C)CN([C@H](C)CO)C(=O)c2cc(NC(=O)Cc3ccccc3)ccc2O1	-3	-87*	1	98*	102*	109*	-28	1
Cc1cc(N(CC(=O)Nc2ccc3c(c2)OCCO3)S(C)(=O)=O)ccc1Br	nt	nt	0	nt	nt	nt	nt	nt
SMILES	KDM4C inh	Pf Dd2 growth	IDH1 R132H inh	T cruzi growth-1	T cruzi growth-2	T cruzi growth-3	3T3 cytotox	3T3 cytotox 2
C[C@@H]1CN([C@@H](C)CO)C(=O)Cc2cc(N(C)C)ccc2O[C@@H]1CN(C)Cc1ccc(Cl)c(Cl)c1	nt	0	0	67	nt	nt	nt	nt
COc1ccc(CN(C)C[C@H]2OCCCC[C@H](C)Oc3ccc(NS(=O)(=O)c4ccccc4)cc3C(=O)N([C@H](C)CO)C[C@H]2C)cc1	0	-36	0	102*	108*	43	9	?
Cc1ccc(N(C(C)C(=O)Nc2cccc(C)c2C)S(C)(=O)=O)cc1 (stereo not given)	nt	nt	0	nt	nt	nt	nt	nt
OC[C@@H]1[C@H](c2ccc(Br)cc2)[C@@H]2CN(Cc3cncnc3)CCCCN12	-1	-8	nt	96*	77	66	-7	-2
C/C=C/c1ccc2c(c1)O[C@H](CN(C)S(=O)(=O)c1ccccc1)[C@H](C)CN([C@@H](C)CO)S2(=O)=O	-3	-26	-1	107*	97*	28	14	35*
Cc1ccc(-c2ccc3c(c2)O[C@@H](CN(C)C(=O)Nc2ccccc2)[C@H](C)CN([C@H](C)CO)S3(=O)=O)cc1	-1	-36	0	nt	nt	nt	nt	nt
CC(=O)O[C@H]1[C@H](Oc2cc(O)cc(O)c2C(=O)c2cccc(O)c2)O[C@H](CO)[C@@H](OC(=O)c2ccccc2)[C@@H]1O	nt	nt	-1	nt	nt	nt	nt	nt
